Source: ChEMBL document CHEMBL4196141, “Improved Antibacterial Activity of the Marine Peptide N6 against Intracellular Salmonella Typhimurium by Conjugating with the Cell-Penetrating Peptide Tat11 via a Cleavable Linker” (J Med Chem, 2018)
≈ marks a conversion by molar mass, not a printed value. Calls of active or inactive are those of the source. No cut-off for these calls is given here. Positions of bridges follow the written chain, without caps; N, C: chain ends. Residues, ends and D or L forms follow the SMILES beside them.

Key:
[1] = Drug internalization in mouse RAW264.7 using FITC-labeled compound at 2 uM pre-incubated for 1 hr with clathrin-mediated endocytosis inhibitor chlorpromazine followed by compound addition and subsequent incubation for 2 hrs by flow cytometry; assay type: ADME, cell-based; settings: raw264.7, 2 h
Method in brief: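 RAW264.7 cells were pretreated 1 h at 37 °C with 3 mM amiloride, 20 µM nocodazole, 6 µg/mL chlorpromazine or 5 mM MβCD. FITC-labeled peptide was then added for 2 h at 37 °C. Extracellular fluorescence was quenched with 0.4% Trypan blue and intracellular fluorescence read by flow cytometry against an untreated control.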

Salmonella typhimurium [2] = test: Antibacterial activity against Salmonella typhimurium ATCC 14028 assessed as microbial inhibition zone pretreated for 1 hr at 4 to 100 degC by inhibition zone assay; settings: Salmonella enterica subsp. enterica serovar Typhimurium
Salmonella typhimurium [3] = test: Antibacterial activity against Salmonella typhimurium ATCC 14028 assessed as time duration for reduction in growth using cathepsin B pre-treated compound at 1 to 2 MIC incubated for 1 to 24 hrs by time kill assay; assay type: functional, Salmonella enterica subsp. enterica serovar Typhimurium
Method in brief: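 Time-kill of cathepsin B-pretreated peptide (1 h, 37 °C, pH 5 buffer). Mid-log S. Typhimurium at 10^5 CFU/mL was exposed to 1× and 2× MIC at 37 °C with shaking at 250 rpm. Samples were taken every 2 h, serially diluted and plate-counted. N6 and ciprofloxacin served as controls.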

[4] = Drug localisation in cytosol of mouse RAW264.7 using FITC-labeled compound at 5 uM incubated for 2 hrs by confocal microscopy; assay type: ADME, cell-based
Method in brief: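 RAW264.7 cells were plated for 18 h at 37 °C, then given 5 µM FITC or FITC-labeled peptide for 2 h. Nuclei were stained with Hoechst 33342 and membranes with FM 4-64 (each 5 µg/mL) for 30 min at 37 °C. Cells were PBS-washed and imaged by confocal fluorescence microscopy.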

[5] = Drug uptake in mouse RAW264.7 using FITC-labeled compound at 5 uM incubated for 2 hrs by flow cytometry; assay type: ADME, cell-based; settings: raw264.7, 2 h
Method in brief: (§1)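 Confluent RAW264.7 cells were resuspended in PBS and incubated at 37 °C with 5 µM FITC-labeled peptide. Samples taken at 0.5 h and 2 h were quenched with 0.4% Trypan blue for extracellular fluorescence. Uptake (percent internalized cells) was read by flow cytometry, with free FITC as negative control.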

Salmonella typhimurium [6] = test: Antibacterial activity against Salmonella typhimurium ATCC 14028 infected in ICR mouse model of peritonitis assessed as mouse survival at 2 umol/kg, ip dosed at 0.5 and 8 hrs post infection and measured daily for 7 days
Salmonella typhimurium [7] = test: Bactericidal activity against 2 hrs-gentamicin pre-exposed Salmonella typhimurium ATCC 14028 assessed as reduction colony forming units at 50 uM incubated for 10 hrs; assay type: functional, Salmonella enterica subsp. enterica serovar Typhimurium
Method in brief: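 Macrophage protection assay. RAW264.7 cells (5 × 10^4/well, 24 h) were infected with S. Typhimurium ATCC14028 at MOI 10 for 1 h in DMEM/10% FBS, exposed to 100 µg/mL gentamicin for 2 h at 37 °C, and PBS-washed. Peptides in DMEM/10% FBS were added for 10 h. Cells were lysed with 0.1% Triton X-100 and CFU plated; log10 CFU reduction versus untreated cells. Three replicates; two independent experiments; one-way ANOVA with Tukey.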

[8] = Drug uptake in mouse RAW264.7 using FITC-labeled compound at 5 uM incubated for 0.5 hrs by flow cytometry; assay type: ADME, cell-based; settings: raw264.7, 0.5 h; method in brief: as §1
Salmonella typhimurium [9] = test: Bactericidal activity against 2 hrs-gentamicin pre-exposed Salmonella typhimurium ATCC 14028 assessed as reduction colony forming units at 10 uM measured within 9 hrs; assay type: functional, organism-based; settings: Salmonella enterica subsp. enterica serovar Typhimurium
Method in brief: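 RAW264.7 cells in DMEM/10% FBS were infected with S. Typhimurium ATCC14028 at MOI 10 for 1 h, then given 100 µg/mL gentamicin for 2 h at 37 °C and washed. Cells were treated with 10 µM agent for 1, 3, 6, 9 and 12 h, lysed with 0.1% Triton X-100, and surviving intracellular bacteria were serially diluted and plated for CFU.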

Salmonella typhimurium [10] = test: Antibacterial activity against Salmonella typhimurium ATCC 14028 using 1 hr cathepsin B pre-treated compound followed by incubation for 16 to 18 hrs at pH 5 by broth microdilution method; assay type: functional, Salmonella enterica subsp. enterica serovar Typhimurium; settings: Salmonella enterica
Method in brief: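 Cathepsin B (bovine spleen, 10 µg/mL) was added for 1 h at 37 °C, and the reaction was stopped with 9 volumes of MHB. MIC was then run by broth microdilution (5 × 10^5 CFU/mL, 16–18 h, 37 °C) in medium adjusted to pH 5.0.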

SMILES: CC(C)[C@@H]1NC(=O)CNC(=O)[C@H](CC(N)=O)NC(=O)[C@H](CCCNC(=N)N)NC(=O)[C@H](Cc2ccc(O)cc2)NC(=O)[C@H](C(C)C)NC(=O)[C@@H](NC(=O)[C@@H](NC(=O)[C@H](CC(N)=O)NC(=O)[C@H](Cc2c[nH]c3ccccc23)NC(=O)[C@H](C)NC(=O)[C@H](Cc2ccccc2)NC(=O)CN)C(C)C)CSSC[C@@H](C(=O)N[C@@H](Cc2cnc[nH]2)C(=O)N[C@@H](CCCNC(=N)N)C(=O)N[C@@H](CCCNC(=N)N)C(=O)N[C@@H](C)C(=O)N[C@@H](CC(N)=O)C(N)=O)NC(=O)[C@H](C(C)C)NC(=O)[C@H](CCCNC(=N)N)NC1=O (H-GFAWNVCVYRNGVRVCHRRAN-NH2; disulfide 7-16)
- Drug uptake [1]: Active
- Activity (Salmonella typhimurium [2]): Active
- Time (Salmonella typhimurium [3]): <=2 hr
- Drug uptake [4]: Active
- Drug uptake [5]: 75.2%
- Activity (Salmonella typhimurium [6]): 100%
- Activity (Salmonella typhimurium [7]): 3.13 log10CFU
- Drug uptake [8]: 30.4%
- Activity (Salmonella typhimurium [9]): Active
- MIC (Salmonella typhimurium [10]): 3.2 µM (≈ 7.92 µg/mL)

SMILES: CC(C)[C@H](NC(=O)CCCCCN1C(=O)CC(SC[C@H](N)C(=O)N[C@@H](Cc2ccc(O)cc2)C(=O)NCC(=O)N[C@@H](CCCNC(=N)N)C(=O)N[C@@H](CCCCN)C(=O)N[C@@H](CCCCN)C(=O)N[C@@H](CCCNC(=N)N)C(=O)N[C@@H](CCCNC(=N)N)C(=O)N[C@@H](CCC(N)=O)C(=O)N[C@@H](CCCNC(=N)N)C(=O)N[C@@H](CCCNC(=N)N)C(=O)N[C@@H](CCCNC(=N)N)C(=O)O)C1=O)C(=O)N[C@@H](CCCNC(N)=O)C(=O)Nc1ccc(COC(=O)NCC(=O)N[C@@H](Cc2ccccc2)C(=O)N[C@@H](C)C(=O)N[C@@H](Cc2c[nH]c3ccccc23)C(=O)N[C@@H](CC(N)=O)C(=O)N[C@H](C(=O)N[C@H]2CSSC[C@@H](C(=O)N[C@@H](Cc3cnc[nH]3)C(=O)N[C@@H](CCCNC(=N)N)C(=O)N[C@@H](CCCNC(=N)N)C(=O)N[C@@H](C)C(=O)N[C@@H](CC(N)=O)C(=O)O)NC(=O)[C@H](C(C)C)NC(=O)[C@H](CCCNC(=N)N)NC(=O)[C@H](C(C)C)NC(=O)CNC(=O)[C@H](CC(N)=O)NC(=O)[C@H](CCCNC(=N)N)NC(=O)[C@H](Cc3ccc(O)cc3)NC(=O)[C@H](C(C)C)NC2=O)C(C)C)cc1 (stereo partly drawn)
- Drug uptake [1]: Not Active
- Time (Salmonella typhimurium [3]): <=2 hr
- Drug uptake [4]: Active
- Drug uptake [5]: 95.8%
- Activity (Salmonella typhimurium [7]): 2.06 log10CFU
- Drug uptake [8]: 82.1%
- Activity (Salmonella typhimurium [9]): Active
- MIC (Salmonella typhimurium [10]): 13.6 µM (≈ 64.4 µg/mL)
